Source: ChEMBL document CHEMBL3286099, “Synthesized quercetin derivatives stimulate melanogenesis in B16 melanoma cells by influencing the expression of melanin biosynthesis proteins MITF and p38 MAPK” (Bioorg Med Chem, 2014)

Key:
B16-F0 [1] = experiment: Intracellular melanogenesis-stimulating activity in mouse B16F0 cells at 250 uM after 72 hrs by spectrophotometry relative to control; type: functional
B16-F0 [2] = experiment: Intracellular melanogenesis-stimulating activity in mouse B16F0 cells at 125 uM after 72 hrs by spectrophotometry relative to control; type: functional
Method in brief: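 After 72 h treatment of B16-F0 cells (5.0 × 10⁴ cells/well, 24 h adherence), cells were washed with PBS and lysed in 1 M NaOH at 100 °C for 30 min to solubilise melanin. Lysate absorbance was read at 405 nm as intracellular melanin, expressed as % of DMSO control; experiments repeated twice.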

[3] = Cytotoxicity against mouse B16F0 cells assessed as cell viability at 250 uM after 72 hrs by MTT assay; type: cell-based; conditions: read-out: Activity
[4] = Cytotoxicity against mouse B16F0 cells assessed as cell viability at 500 uM after 72 hrs by MTT assay; type: cell-based; conditions: read-out: Activity
B16-F0 [5] = experiment: Extracellular melanogenesis-stimulating activity in mouse B16F0 cells at 250 uM after 72 hrs by spectrophotometry relative to control; type: functional
B16-F0 [6] = experiment: Extracellular melanogenesis-stimulating activity in mouse B16F0 cells at 500 uM after 72 hrs by spectrophotometry relative to control; type: functional
[7] = Cytotoxicity against mouse B16F0 cells assessed as cell viability at 125 uM after 72 hrs by MTT assay; type: cell-based; conditions: read-out: Activity
Method in brief: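 B16-F0 murine melanoma cells in DMEM with 10% FBS, penicillin and streptomycin, at 37 °C and 5% CO₂. Seeded at 5.0 × 10⁴ cells/well, adhered 24 h, then exposed 72 h. MTT (5 mg/mL stock in PBS) added for 4 h at 37 °C, formazan taken up in isopropanol with 0.04 N HCl, A590 read. Viability given as % of DMSO control; experiments repeated twice.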

B16-F0 [8] = experiment: Extracellular melanogenesis-stimulating activity in mouse B16F0 cells at 125 uM after 72 hrs by spectrophotometry relative to control; type: functional
Method in brief: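 B16-F0 cells were seeded at 5.0 × 10⁴ cells/well, allowed to adhere for 24 h, then treated for 72 h. Culture medium was collected and its absorbance read at 510 nm as extracellular melanin. Results are % of DMSO-treated control; experiments repeated twice.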

B16-F0 [9] = experiment: Intracellular melanogenesis-stimulating activity in mouse B16F0 cells at 500 uM after 72 hrs by spectrophotometry relative to control; type: functional

## Cn1c(=O)c2nc[nH]c2n(C)c1=O.O [THEOPHYLLINE]
B16-F0 [1]
  Activity: 131.7%
B16-F0 [2]
  Activity: 127.6%
[3]
  viability at 72 h, 250 µM: 94.4%
[4]
  viability at 72 h, 500 µM: 91.4%
B16-F0 [5]
  Activity: 183.2%
B16-F0 [6]
  Activity: 204%
[7]
  viability at 72 h, 125 µM: 95.5%
B16-F0 [8]
  Activity: 170.7%
B16-F0 [9]
  Activity: 166.8%
